≈ marks a conversion by molar mass, not a printed value.
Assays:
[1] = Biodistribution in healthy human epithelial lining fluid assessed as drug accumulation at 500 mg; type: ADME, organism-based; details: in vivo
Chlamydia trachomatis [2] = assay: Antibacterial activity against azithromycin-tolerant 0.01 MOI Chlamydia trachomatis L2AZM#31 harboring mutation in bacterial ribosomal protein L4 infected in mouse L2 cells treated 2 hrs after infection measured on day 7 by plaque assay; type: functional
How it was run: (§1)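 Susceptibility measured in a plaque assay on confluent mouse fibroblast L2 cell monolayers in 60-mm dishes. The inoculum was 10^5 chlamydial PFU, equal to an MOI of 0.01. MIC was taken as the drug concentration that inhibited development of these 10^5 PFU.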

Chlamydia psittaci 6BC = assay: Antibacterial activity against 0.01 MOI wild type Chlamydia psittaci 6BC BCRB infected in mouse L2 cells treated 2 hrs after infection measured on day 7 by plaque assay; type: functional; how it was run: as §1
Chlamydia trachomatis [3] = assay: Antibacterial activity against 0.01 MOI wild type Chlamydia trachomatis L2/LGV/434/Bu infected in mouse L2 cells treated 2 hrs after infection measured on day 7 by plaque assay; type: functional; how it was run: as §1
Chlamydia trachomatis [4] = assay: Antibacterial activity against azithromycin-tolerant 0.01 MOI Chlamydia trachomatis L2AZM#23 harboring mutation in bacterial ribosomal protein L4 infected in mouse L2 cells treated 2 hrs after infection measured on day 7 by plaque assay; type: functional; how it was run: as §1

| Molecule | Drug uptake [1] | MIC (Chlamydia trachomatis [2]) | MIC (Chlamydia psittaci 6BC) | MIC (Chlamydia trachomatis [3]) | MIC (Chlamydia trachomatis [4]) |
| --- | --- | --- | --- | --- | --- |
| CC[C@H]1OC(=O)[C@H](C)[C@@H](O[C@H]2C[C@@](C)(OC)[C@@H](O)[C@H](C)O2)[C@H](C)[C@@H](O[C@@H]2O[C@H](C)C[C@H](N(C)C)[C@H]2O)[C@](C)(O)C[C@@H](C)CN(C)[C@H](C)[C@@H](O)[C@]1(C)O [AZITHROMYCIN] | 2 µg/mL | 0.8 µg/mL (≈ 1.07 µM) | 0.1 µg/mL (≈ 0.134 µM) | 0.1 µg/mL (≈ 0.134 µM) | 0.8 µg/mL (≈ 1.07 µM) |
| O=C(N[C@H](CO)[C@H](O)c1ccc([N+](=O)[O-])cc1)C(Cl)Cl [CHLORAMPHENICOL] |  | 0.4 µg/mL (≈ 1.24 µM) |  | 0.4 µg/mL (≈ 1.24 µM) | 0.4 µg/mL (≈ 1.24 µM) |
| CCC[C@@H]1C[C@@H](C(=O)N[C@@H]([C@H]2O[C@H](SC)[C@H](O)[C@@H](O)[C@H]2O)[C@H](C)Cl)N(C)C1 [CLINDAMYCIN] |  | 0.5 µg/mL (≈ 1.18 µM) | 0.4 µg/mL (≈ 0.941 µM) | 0.125 µg/mL (≈ 0.294 µM) | 0.5 µg/mL (≈ 1.18 µM) |
| CC[C@H]1OC(=O)[C@H](C)[C@@H](O[C@H]2C[C@@](C)(OC)[C@@H](O)[C@H](C)O2)[C@H](C)[C@@H](O[C@@H]2O[C@H](C)C[C@H](N(C)C)[C@H]2O)[C@](C)(O)C[C@@H](C)C(=O)[C@H](C)[C@@H](O)[C@]1(C)O [ERYTHROMYCIN] |  | 0.8 µg/mL (≈ 1.09 µM) | 0.2 µg/mL (≈ 0.273 µM) | 0.2 µg/mL (≈ 0.273 µM) | 0.8 µg/mL (≈ 1.09 µM) |
| CO[C@@H]1[C@@H](O[C@@H]2O[C@H](C)[C@@H](O[C@H]3C[C@@](C)(O)[C@@H](OC(=O)CC(C)C)[C@H](C)O3)[C@H](N(C)C)[C@H]2O)[C@@H](CC=O)C[C@@H](C)[C@@H](O)/C=C/C=C/C[C@@H](C)OC(=O)C[C@H]1OC(C)=O [JOSAMYCIN] |  | 0.2 µg/mL (≈ 0.242 µM) | 0.05 µg/mL (≈ 0.0604 µM) | 0.05 µg/mL (≈ 0.0604 µM) | 0.2 µg/mL (≈ 0.242 µM) |
| SPIRAMYCIN |  | 4 µg/mL | 1 µg/mL | 0.8 µg/mL | 4 µg/mL |
